{"data": "Measured values gathered from unrelated publications", "target": "Ephrin type-B receptor 2 (EPHB2, Homo sapiens, UniProt P29323)", "Sequence (P29323 1-1055, as in one of the studies)": "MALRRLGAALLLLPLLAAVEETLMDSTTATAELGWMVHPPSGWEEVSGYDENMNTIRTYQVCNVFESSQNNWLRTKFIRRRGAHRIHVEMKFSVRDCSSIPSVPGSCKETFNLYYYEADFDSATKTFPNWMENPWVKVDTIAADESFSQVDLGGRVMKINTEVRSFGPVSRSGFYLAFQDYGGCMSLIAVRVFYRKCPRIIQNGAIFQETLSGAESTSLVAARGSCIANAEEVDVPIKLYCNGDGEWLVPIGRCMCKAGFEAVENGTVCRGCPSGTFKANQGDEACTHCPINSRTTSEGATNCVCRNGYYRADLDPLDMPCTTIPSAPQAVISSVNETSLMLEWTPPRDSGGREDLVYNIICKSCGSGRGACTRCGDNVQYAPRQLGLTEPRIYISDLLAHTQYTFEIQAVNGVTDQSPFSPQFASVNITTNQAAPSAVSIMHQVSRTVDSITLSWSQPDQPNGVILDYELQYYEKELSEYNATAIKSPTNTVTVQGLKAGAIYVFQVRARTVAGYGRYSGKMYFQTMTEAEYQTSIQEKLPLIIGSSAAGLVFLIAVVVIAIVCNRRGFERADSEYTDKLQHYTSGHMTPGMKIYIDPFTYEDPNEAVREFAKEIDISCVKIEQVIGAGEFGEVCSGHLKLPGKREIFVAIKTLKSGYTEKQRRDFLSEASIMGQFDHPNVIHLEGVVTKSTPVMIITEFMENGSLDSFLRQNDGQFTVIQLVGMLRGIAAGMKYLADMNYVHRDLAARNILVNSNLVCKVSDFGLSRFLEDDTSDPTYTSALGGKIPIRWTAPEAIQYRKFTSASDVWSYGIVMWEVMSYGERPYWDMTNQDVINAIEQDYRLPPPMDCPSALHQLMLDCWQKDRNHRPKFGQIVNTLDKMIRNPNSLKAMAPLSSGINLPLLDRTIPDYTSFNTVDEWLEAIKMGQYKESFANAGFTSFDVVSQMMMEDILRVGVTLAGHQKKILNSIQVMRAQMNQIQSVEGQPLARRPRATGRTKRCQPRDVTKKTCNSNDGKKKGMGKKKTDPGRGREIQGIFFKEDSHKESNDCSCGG"}
{"Compound": "CC#CC(=O)N1CCC[C@H]1c1nc(-c2ccc(C(=O)Nc3ccccn3)cc2)c2c(N)nccn12", "assay": "enzyme activity, inhibitor", "conditions": "1 µM", "quantity": "inhibition", "value": "6%"}
{"Compound": "CCCCC(=O)Nc1ccc(-c2ccc3ncn(CCC)c(=O)c3c2)cn1", "assay": "binding, competition with immobilised ligand", "conditions": "0.5 µM", "quantity": "remaining binding", "value": "100%"}
{"Compound": "C[C@H]1CC[C@H](n2c3cnccc3c3cnc(Nc4ccc5c(n4)CCN(C(=O)CO)C5)nc32)CC1", "assay": "cell-free assay, competition with immobilised ligand", "conditions": "1 µM", "quantity": "remaining binding", "value": "100%"}
{"Compound": "CC(C)S(=O)(=O)c1ccc2nccc(Nc3ccc4sc(C5CCCC5)nc4c3)c2c1", "assay": "enzyme activity, inhibitor", "conditions": "1 µM", "quantity": "activity vs control", "value": "109%"}
{"Compound": "CO[C@@H]1[C@H](N(C)C(=O)c2ccccc2)C[C@H]2O[C@]1(C)n1c3ccccc3c3c4c(c5c6ccccc6n2c5c31)C(=O)NC4", "assay": "enzyme activity, inhibitor", "conditions": "1 µM", "quantity": "inhibition", "value": "0%"}
{"Compound": "C1=C/COCc2cc(ccc2OCCN2CCCC2)Nc2nccc(n2)-c2cccc(c2)COC/1", "assay": "binding", "conditions": "0.1 µM", "quantity": "remaining binding", "value": "88%"}
{"Compound": "Cc1ccc(NC(=O)c2ccnc(C(F)(F)F)c2)cc1-c1cc(OCCO)nc(N2CCOCC2)c1", "assay": "binding, competition with immobilised ligand", "conditions": "1 µM", "quantity": "remaining binding", "value": "85%"}
{"Compound": "Cc1cc(O)c(-c2ccc([C@@H](C)CN(C)C)cc2)c2c1[nH]c(=O)c1sccc12", "assay": "cell-free assay, inhibitor", "conditions": "0.1 µM", "quantity": "inhibition", "value": "0.144%"}
